Experimental data from ChEMBL document CHEMBL3525963, “Tissue distribution and elimination of [14C]apixaban in rats” (Drug Metab Dispos, 2011).

How the values were obtained:
Parameters in all cases: dose 5 mg/kg, dosed compound name [14C]-apixaban, route oral
Conditions in all cases: in vivo
Blood [1] = assay: AUC (0 to t) in lactating Sprague-Dawley rat blood at 5 mg/kg, po administered as single dose; type: ADME, organism-based
Rattus norvegicus [2] = assay: Biodistribution in pregnant Sprague-Dawley rat brown fat at 5 mg/kg, po administered as single dose measured after 48 hrs; type: ADME, organism-based, Brown adipose tissue
Summary of the method: (§1)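 Fasted pregnant SD rats (n=6, 270-319 g) each received one oral gavage dose of [14C]apixaban, 5 mg/kg (100 μCi/kg), in 0.5% Tween 80/Labrafil. One rat was killed at each of 0.5, 1, 4, 8, 24 and 48 h. Carcasses were frozen in hexane/dry ice, cut into 40 µm sagittal sections, exposed to phosphor plates and quantified against [14C]glucose standards as µg eq/g. LLOQ was 0.037 µg eq/g.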

Rattus norvegicus [3] = assay: Biodistribution in female Sprague-Dawley rat bone marrow at 5 mg/kg, po administered as single dose measured after 1 hr; type: ADME, organism-based
Summary of the method: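 [14C]apixaban (20 μCi/mL in dosing solution) in 0.5% Tween 80 in Labrafil given by oral gavage to fasted female rats, 206-213 g, at 100 μCi/kg. One rat per time point was euthanized and snap-frozen. Sagittal 40 µm whole-body sections were read by QWBA phosphor imaging against [14C]glucose standards. Results are in µg eq apixaban/g, with LLOQ 0.037 μg eq/g.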

Rattus norvegicus [4] = assay: Biodistribution in male Sprague-Dawley rat bone marrow at 5 mg/kg, po administered as single dose measured after 24 hrs; type: ADME, organism-based
Summary of the method: (§2)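 Fasted male SD rats (225-252 g) each received one oral gavage dose of [14C]apixaban, 5 mg/kg (100 μCi/kg), in 0.5% Tween 80/Labrafil vehicle. One rat was killed per time point, from 0.5 to 168 h. Frozen carcasses were cut into 40 µm sagittal whole-body sections and read by QWBA phosphor imaging against [14C]glucose calibrants. Results are in µg apixaban eq/g; BLQ <0.037 µg eq/g.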

Spleen = assay: Biodistribution in male Sprague-Dawley rat spleen at 5 mg/kg, po administered as single dose measured after 24 hrs; type: ADME, organism-based; summary of the method: as §2
Adrenal gland [5] = assay: Biodistribution in female Sprague-Dawley rat adrenal gland at 5 mg/kg, po administered as single dose measured after 8 hrs; type: ADME, organism-based
Summary of the method: (§3)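 [¹⁴C]Apixaban given by oral gavage at 5 mg/kg (100 μCi/kg) in 0.5% Tween 80 in Labrafil (1.0 mg/mL dosing solution) to rats fasted overnight through 4 h post-dose. One rat per time point; carcass frozen in hexane/dry ice. Quantitative whole-body autoradiography used 40 µm sagittal sections and a phosphor imaging plate calibrated with [¹⁴C]glucose standards (0.001–6.5 μCi/g). Read-out in µg eq apixaban/g; LLOQ 0.037 μg eq/g.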

Pancreas [6] = assay: Biodistribution in female Sprague-Dawley rat pancreas at 5 mg/kg, po administered as single dose measured after 72 hrs; type: ADME, organism-based
Summary of the method: (§4)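 Quantitative whole-body autoradiography was run after a single 5 mg/kg (100 μCi/kg) oral gavage to fasted female or pregnant SD rats, one rat per time point. Carcasses were frozen in hexane/dry ice, and 40 µm sagittal sections were dried at −20°C for at least 48 h. Sections were exposed to a phosphor plate alongside [14C]glucose standards (0.001–6.5 µCi/g). Results are µg eq/g, with LLOQ 0.037 µg eq/g.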

Harderian gland = assay: Biodistribution in pregnant Sprague-Dawley rat harderian gland at 5 mg/kg, po administered as single dose measured after 4 hrs; type: ADME, organism-based
Adrenal gland [7] = assay: Biodistribution in pregnant Sprague-Dawley rat adrenal gland at 5 mg/kg, po administered as single dose measured after 1 hr; type: ADME, organism-based
Pancreas [8] = assay: Biodistribution in female Sprague-Dawley rat pancreas at 5 mg/kg, po administered as single dose measured after 24 hrs; type: ADME, organism-based; summary of the method: as §4
Thymus = assay: Biodistribution in male Sprague-Dawley rat thymus at 5 mg/kg, po administered as single dose measured after 0.5 hrs; type: ADME, organism-based
Summary of the method: (§5)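 [14C]apixaban (1.0 mg/mL, 20 μCi/mL) in 0.5% Tween 80 in Labrafil, given by oral gavage at 100 μCi/kg to male rats (225-252 g) fasted overnight through 4 h post-dose. One rat per time point. Carcasses frozen in hexane/dry ice and cut into 40 µm sagittal sections. QWBA read on phosphor plates against [14C]glucose standards, reported as µg eq/g. LLOQ 0.037 µg eq/g.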

Blood [9] = assay: AUC (0 to t) in pregnant Sprague-Dawley rat blood at 5 mg/kg, po administered as single dose; type: ADME, organism-based
Brain [10] = assay: Biodistribution in pregnant Sprague-Dawley rat brain at 5 mg/kg, po administered as single dose measured after 24 hrs; type: ADME, organism-based; summary of the method: as §1
Rattus norvegicus [11] = assay: Biodistribution in male Sprague-Dawley rat brown fat at 5 mg/kg, po administered as single dose measured after 0.5 hrs; type: ADME, organism-based, Brown adipose tissue
Summary of the method: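 Fasted male rats, 225-252 g, received [14C]apixaban by single oral gavage at 100 μCi/kg in 0.5% Tween 80/Labrafil. One rat was killed per time point and the carcass frozen. Tissue radioactivity was quantified by QWBA (40 µm sagittal sections, phosphor plate, [14C]glucose calibration) as µg eq apixaban/g, with LLOQ 0.037 μg eq/g.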

Liver [12] = assay: Biodistribution in pregnant Sprague-Dawley rat liver at 5 mg/kg, po administered as single dose measured after 1 hr; type: ADME, organism-based; summary of the method: as §1
Blood [13] = assay: Biodistribution in male Sprague-Dawley rat blood at 5 mg/kg, po administered as single dose measured after 4 hrs; type: ADME, organism-based; summary of the method: as §3
Rattus norvegicus [14] = assay: Biodistribution in pregnant Sprague-Dawley rat pituitary gland at 5 mg/kg, po administered as single dose measured after 8 hrs; type: ADME, organism-based
Rattus norvegicus [15] = assay: Biodistribution in pregnant Sprague-Dawley rat amnion at 5 mg/kg, po administered as single dose measured after 24 hrs; type: ADME, organism-based
Brain [16] = assay: Biodistribution in male Sprague-Dawley rat brain at 5 mg/kg, po administered as single dose measured after 0.5 hrs; type: ADME, organism-based
Summary of the method: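 Fasted male SD rats were dosed orally by gavage with a single 5 mg/kg (100 μCi/kg) dose of [14C]apixaban, formulated at 1.0 mg/mL and 20 μCi/mL in 0.5% Tween 80/Labrafil. One rat was euthanized per time point and the carcass frozen and sectioned at 40 µm. Brain was quantified by QWBA against [14C]glucose calibration standards, as µg eq/g (LLOQ 0.037 µg eq/g).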

Liver [17] = assay: Biodistribution in male Sprague-Dawley rat liver at 5 mg/kg, po administered as single dose measured after 0.5 hrs; type: ADME, organism-based; summary of the method: as §5
Heart = assay: Biodistribution in male Sprague-Dawley rat heart at 5 mg/kg, po administered as single dose measured after 72 hrs; type: ADME, organism-based; summary of the method: as §2
Adrenal gland [18] = assay: Biodistribution in pregnant Sprague-Dawley rat adrenal gland at 5 mg/kg, po administered as single dose measured after 4 hrs; type: ADME, organism-based; summary of the method: as §1
Pancreas [19] = assay: Biodistribution in pregnant Sprague-Dawley rat pancreas at 5 mg/kg, po administered as single dose measured after 0.5 hrs; type: ADME, organism-based

AUCt (Blood [1]): 1940 ngequiv.hr/g | Radiolabel recovery (Rattus norvegicus [2]): Not detected assumed BLQ | Radiolabel recovery (Rattus norvegicus [3]): 0.41 ugequiv/g | Radiolabel recovery (Spleen): Not detected assumed BLQ | Radiolabel recovery (Adrenal gland [5]): 0.3 ugequiv/g | Radiolabel recovery (Harderian gland): 1.1 ugequiv/g | Radiolabel recovery (Adrenal gland [7]): 1.9 ugequiv/g | Radiolabel recovery (Pancreas [8]): Not detected assumed BLQ | Radiolabel recovery (Thymus): 0.16 ugequiv/g | AUCt (Blood [9]): 6980 ngequiv.hr/g | Radiolabel recovery (Brain [10]): Not detected assumed BLQ | Radiolabel recovery (Rattus norvegicus [11]): 0.46 ugequiv/g | Radiolabel recovery (Liver [12]): 7.38 ugequiv/g | Radiolabel recovery (Blood [13]): 0.6 ugequiv/g | Radiolabel recovery (Rattus norvegicus [14]): 0.19 ugequiv/g | Radiolabel recovery (Rattus norvegicus [15]): 3.52 ugequiv/g | Radiolabel recovery (Brain [16]): 0.05 ugequiv/g | Radiolabel recovery (Liver [17]): 0.81 ugequiv/g | Radiolabel recovery (Heart): Not detected assumed BLQ | Radiolabel recovery (Adrenal gland [18]): 2.3 ugequiv/g | Radiolabel recovery (Pancreas [19]): 0.89 ugequiv/g
Structure (SMILES): COc1ccc(-n2nc(C(N)=O)c3c2C(=O)N(c2ccc(N4CCCC[14C]4=O)cc2)CC3)cc1
Radiolabel recovery (Rattus norvegicus [4]): Not sampled as not visualised in autoradiograph | Radiolabel recovery (Pancreas [6]): Not sampled as not visualised in autoradiograph
